What all share (format): functional
One experiment concerns Streptococcus pyogenes. Description: In vitro minimum inhibitory concentration against Streptococcus pyogenes 930 using brain-heart infusion agar. The procedure, abridged:
(§1)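 Overnight cultures were grown in BHI broth at 36 °C. Twofold dilutions of a 2000 µg/mL stock were made in BHI agar, giving 200–0.005 µg/mL. Plates received about 10^4 organisms and were incubated for 18 h at 36 °C. MIC was the lowest concentration with no visible growth on the plate.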

The test system of experiment [1] is Staphylococcus epidermidis. As to the kind of experiment: In vitro minimum inhibitory concentration against Staphylococcus epidermidis 3159 using brain-heart infusion agar. The procedure, abridged:
as §1

For experiment [2], the system named is Pseudomonas aeruginosa. Description: In vitro minimum inhibitory concentration against Pseudomonas aeruginosa K799 / WT using brain-heart infusion agar. The procedure, abridged:
as §1

Experiment [3] deals with Pseudomonas aeruginosa. As to the kind of experiment: In vitro minimum inhibitory concentration against Pseudomonas aeruginosa A5007 using brain-heart infusion agar. The procedure, abridged:
as §1

For a further experiment, the system named is Escherichia coli. Description: In vitro minimum inhibitory concentration against Escherichia coli Juhl using brain-heart infusion agar. The procedure, abridged:
as §1

The next experiment has as its system Enterococcus faecium. Description: In vitro minimum inhibitory concentration against Enterococcus faecium ATCC 8043 using brain-heart infusion agar. The procedure, abridged: as §1
Another experiment deals with Acinetobacter. As to the kind of experiment: In vitro minimum inhibitory concentration against Acinetobacter CMX 669 using brain-heart infusion agar. The procedure, abridged:
as §1

Experiment [4] relates to Staphylococcus aureus. As to the kind of experiment: In vitro minimum inhibitory concentration against Staphylococcus aureus A 5177 using brain-heart infusion agar. The procedure, abridged: as §1
In another experiment the test system is Klebsiella aerogenes. As to the kind of experiment: In vitro minimum inhibitory concentration against Enterobacter aerogenes ATCC 13048 using brain-heart infusion agar. The procedure, abridged: as §1
The subject of another experiment is Klebsiella pneumoniae. As to the kind of experiment: In vitro minimum inhibitory concentration against Klebsiella pneumoniae 8045 using brain-heart infusion agar. The procedure, abridged:
as §1

For another experiment, the system named is Streptococcus equinus. As to the kind of experiment: In vitro minimum inhibitory concentration against Streptococcus bovis A5169 using brain-heart infusion agar. The procedure, abridged: as §1
For a further experiment, the system named is Streptococcus agalactiae. As to the kind of experiment: In vitro minimum inhibitory concentration against Streptococcus agalactiae CMX 508 using brain-heart infusion agar. The procedure, abridged:
as §1

Experiment [5] relates to Staphylococcus aureus. As to the kind of experiment: In vitro minimum inhibitory concentration against Staphylococcus aureus ATCC 6538P using brain-heart infusion agar. The procedure, abridged:
as §1

Experiment [6] has as its system Staphylococcus aureus. Description: In vitro minimum inhibitory concentration against Staphylococcus aureus CMX 553 using brain-heart infusion agar. The procedure, abridged: as §1
Experiment [7] relates to Staphylococcus aureus. As to the kind of experiment: In vitro minimum inhibitory concentration against Staphylococcus aureus NCTC 10649 using brain-heart infusion agar. The procedure, abridged: as §1
Experiment [8] relates to Staphylococcus aureus. Description: In vivo antibacterial activity against Staphylococcus aureus NCTC 10649 infected mouse by subcutaneous administration. To be noted: sc. The procedure, abridged: (§2)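 Compound was given in water or in dilute NaOH diluted with water, orally or subcutaneously. The dose was split equally between 1 and 5 h post-infection. Groups were 10 mice at ≥3 dose levels. ED50 was calculated from day-6 cumulative mortality by the trimmed Logit method.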

Experiment [9] concerns Staphylococcus aureus. As to the kind of experiment: In vivo antibacterial activity against Staphylococcus aureus NCTC 10649 infected mouse by oral administration. The procedure, abridged: as §2

Each structure is given as a SMILES string. Values after ≈ are worked out from the molar mass of the structure shown. Where only a bound is given, the exact number is not on record here.

Regarding `NC1CCN(c2nc3c(cc2F)c(=O)c(C(=O)O)cn3C2CC2)C1` (stereo not drawn), the MIC in the experiment on Streptococcus pyogenes was 0.39 µg/mL (≈ 1.17 µM); in experiment [1] it was 0.1 µg/mL (≈ 0.301 µM); in the experiment on Pseudomonas aeruginosa [2] it was 0.1 µg/mL (≈ 0.301 µM); in the experiment with Pseudomonas aeruginosa [3] it was 0.1 µg/mL (≈ 0.301 µM); with Escherichia coli, 0.01 µg/mL (≈ 0.0301 µM); against Enterococcus faecium it was 0.39 µg/mL (≈ 1.17 µM). Moreover, the minimal inhibitory concentration (MIC) in the experiment with Acinetobacter came to 0.1 µg/mL (≈ 0.301 µM); with Staphylococcus aureus [4], 0.2 µg/mL (≈ 0.602 µM); in the experiment with Klebsiella aerogenes it was 0.02 µg/mL (≈ 0.0602 µM); in the experiment with Klebsiella pneumoniae, 0.01 µg/mL (≈ 0.0301 µM); with Streptococcus equinus it was 0.78 µg/mL (≈ 2.35 µM); against Streptococcus agalactiae it was 0.39 µg/mL (≈ 1.17 µM). Moreover, the minimum inhibitory concentration (MIC) against Staphylococcus aureus [5] and in the experiment on Staphylococcus aureus [6] was 0.1 µg/mL (≈ 0.301 µM) in each case.
For `O=C1CCN(c2cc3c(cc2F)c(=O)c(C(=O)O)cn3C2CC2)C1`, the minimal inhibitory concentration (MIC) is over 100 µg/mL in the experiment with Streptococcus pyogenes; 3.1 µg/mL (≈ 9.38 µM) in experiment [1]; over 100 µg/mL with Pseudomonas aeruginosa [2]; over 100 µg/mL in the experiment with Pseudomonas aeruginosa [3]; 6.2 µg/mL (≈ 18.8 µM) against Escherichia coli; over 100 µg/mL in the experiment on Enterococcus faecium. The MIC is 50 µg/mL (≈ 151 µM) in the experiment with Acinetobacter; 1.56 µg/mL (≈ 4.72 µM) against Staphylococcus aureus [7]; 3.1 µg/mL (≈ 9.38 µM) against Staphylococcus aureus [4]; 12.5 µg/mL (≈ 37.8 µM) against Klebsiella aerogenes; 6.2 µg/mL (≈ 18.8 µM) in the experiment on Klebsiella pneumoniae; over 100 µg/mL in the experiment on Streptococcus equinus. Further, the figures for the minimum inhibitory concentration (MIC) in the experiment with Streptococcus agalactiae, with Staphylococcus aureus [5] and in the experiment on Staphylococcus aureus [6] were 100 µg/mL (≈ 303 µM), 1.56 µg/mL (≈ 4.72 µM) and 3.1 µg/mL (≈ 9.38 µM), respectively.
For `O=C1CCN(c2nc3c(cc2F)c(=O)c(C(=O)O)cn3-c2ccc(F)cc2F)CC1`, the minimal inhibitory concentration (MIC) in the experiment with Streptococcus pyogenes worked out at 1.56 µg/mL (≈ 3.74 µM); in experiment [1], 0.2 µg/mL (≈ 0.479 µM); against Pseudomonas aeruginosa [2] it was 3.1 µg/mL (≈ 7.43 µM); against Pseudomonas aeruginosa [3] it was 12.5 µg/mL (≈ 30 µM); in the experiment on Escherichia coli it was 0.39 µg/mL (≈ 0.934 µM); against Enterococcus faecium, 1.56 µg/mL (≈ 3.74 µM). The minimum inhibitory concentration (MIC) with Acinetobacter came to 1.56 µg/mL (≈ 3.74 µM); in the experiment with Staphylococcus aureus [7] it was 0.1 µg/mL (≈ 0.24 µM); in the experiment with Staphylococcus aureus [4], 0.1 µg/mL (≈ 0.24 µM); with Klebsiella aerogenes, 3.1 µg/mL (≈ 7.43 µM); with Klebsiella pneumoniae, 0.39 µg/mL (≈ 0.934 µM); in the experiment with Streptococcus equinus it was 3.1 µg/mL (≈ 7.43 µM). The MIC against Streptococcus agalactiae was determined as 1.56 µg/mL (≈ 3.74 µM); with Staphylococcus aureus [5] it was 0.05 µg/mL (≈ 0.12 µM); in the experiment with Staphylococcus aureus [6], 0.1 µg/mL (≈ 0.24 µM).
Turning to `O=C(O)c1cn(-c2ccc(F)cc2F)c2nc(N3CCC(=NO)CC3)c(F)cc2c1=O`, the MIC in the experiment with Streptococcus pyogenes was determined as 1.56 µg/mL (≈ 3.61 µM); in experiment [1], 0.2 µg/mL (≈ 0.463 µM); in the experiment on Pseudomonas aeruginosa [2] it was 6.2 µg/mL (≈ 14.3 µM); against Pseudomonas aeruginosa [3] it was 12.5 µg/mL (≈ 28.9 µM); in the experiment with Escherichia coli, 0.78 µg/mL (≈ 1.8 µM); with Enterococcus faecium it was 1.56 µg/mL (≈ 3.61 µM). The MIC amounted to 3.1 µg/mL (≈ 7.17 µM) against Acinetobacter; 0.1 µg/mL (≈ 0.231 µM) against Staphylococcus aureus [7]; 0.1 µg/mL (≈ 0.231 µM) against Staphylococcus aureus [4]; 3.1 µg/mL (≈ 7.17 µM) in the experiment on Klebsiella aerogenes; 0.78 µg/mL (≈ 1.8 µM) against Klebsiella pneumoniae; 3.1 µg/mL (≈ 7.17 µM) in the experiment with Streptococcus equinus. The MIC in the experiment with Streptococcus agalactiae amounted to 0.78 µg/mL (≈ 1.8 µM); in the experiment on Staphylococcus aureus [5], 0.05 µg/mL (≈ 0.116 µM); in the experiment on Staphylococcus aureus [6] it was 0.2 µg/mL (≈ 0.463 µM). Moreover, the ED50 with Staphylococcus aureus [8] is over 2 mg/kg; with Staphylococcus aureus [9], over 8 mg/kg.
Regarding `O=C(O)c1cn(C2CC2)c2c(F)c(N3CC/C(=N\O)C3)c(F)cc2c1=O`, the minimum inhibitory concentration (MIC) in the experiment on Streptococcus pyogenes was determined as 0.1 µg/mL (≈ 0.275 µM); in experiment [1], 0.02 µg/mL (≈ 0.055 µM); with Pseudomonas aeruginosa [2], 0.78 µg/mL (≈ 2.15 µM); against Pseudomonas aeruginosa [3], 0.78 µg/mL (≈ 2.15 µM); with Escherichia coli, 0.02 µg/mL (≈ 0.055 µM); in the experiment on Enterococcus faecium it was 0.1 µg/mL (≈ 0.275 µM). The minimum inhibitory concentration (MIC) in the experiment with Acinetobacter came to 0.2 µg/mL (≈ 0.55 µM); against Staphylococcus aureus [7], 0.01 µg/mL (≈ 0.0275 µM); in the experiment with Staphylococcus aureus [4], 0.01 µg/mL (≈ 0.0275 µM); against Klebsiella aerogenes, 0.39 µg/mL (≈ 1.07 µM); with Klebsiella pneumoniae it was 0.05 µg/mL (≈ 0.138 µM); in the experiment on Streptococcus equinus, 0.2 µg/mL (≈ 0.55 µM). Further, the MIC is 0.1 µg/mL (≈ 0.275 µM) against Streptococcus agalactiae, under 0.005 µg/mL with Staphylococcus aureus [5] and 0.02 µg/mL (≈ 0.055 µM) in the experiment with Staphylococcus aureus [6]. The ED50 in the experiment on Staphylococcus aureus [8] amounted to 1.5 mg/kg; in the experiment with Staphylococcus aureus [9] it was 3 mg/kg.
Consider `O=C1CCN(c2c(F)cc3c(=O)c(C(=O)O)cn(C4CC4)c3c2F)C1`, for which the MIC against Streptococcus pyogenes was 25 µg/mL (≈ 71.8 µM); in experiment [1], 1.56 µg/mL (≈ 4.48 µM); against Pseudomonas aeruginosa [2], 50 µg/mL (≈ 144 µM); in the experiment with Pseudomonas aeruginosa [3], 50 µg/mL (≈ 144 µM); with Escherichia coli it was 0.39 µg/mL (≈ 1.12 µM); in the experiment on Enterococcus faecium it was 6.2 µg/mL (≈ 17.8 µM). Moreover, the MIC is 3.1 µg/mL (≈ 8.9 µM) against Acinetobacter; 0.39 µg/mL (≈ 1.12 µM) with Staphylococcus aureus [7]; 0.78 µg/mL (≈ 2.24 µM) in the experiment with Staphylococcus aureus [4]; 1.56 µg/mL (≈ 4.48 µM) against Klebsiella aerogenes; 0.39 µg/mL (≈ 1.12 µM) with Klebsiella pneumoniae; 50 µg/mL (≈ 144 µM) in the experiment on Streptococcus equinus. Besides, the MIC in the experiment on Streptococcus agalactiae turned out to be 12.5 µg/mL (≈ 35.9 µM); in the experiment with Staphylococcus aureus [5] it was 0.78 µg/mL (≈ 2.24 µM); in the experiment with Staphylococcus aureus [6], 0.39 µg/mL (≈ 1.12 µM).
With `O=C1CCN(c2cc3c(cc2F)c(=O)c(C(=O)O)cn3-c2ccc(F)cc2F)C1`, the minimal inhibitory concentration (MIC) in the experiment with Streptococcus pyogenes was 25 µg/mL (≈ 62.1 µM); in experiment [1] it was 1.56 µg/mL (≈ 3.88 µM); with Pseudomonas aeruginosa [2] it was 50 µg/mL (≈ 124 µM); against Pseudomonas aeruginosa [3], over 100 µg/mL; in the experiment on Escherichia coli, 12.5 µg/mL (≈ 31.1 µM); in the experiment with Enterococcus faecium, 25 µg/mL (≈ 62.1 µM). In addition, the MIC was 12.5 µg/mL (≈ 31.1 µM) in the experiment on Acinetobacter; 0.39 µg/mL (≈ 0.969 µM) in the experiment with Staphylococcus aureus [7]; 1.56 µg/mL (≈ 3.88 µM) against Staphylococcus aureus [4]; 12.5 µg/mL (≈ 31.1 µM) in the experiment with Klebsiella aerogenes; 6.2 µg/mL (≈ 15.4 µM) against Klebsiella pneumoniae; over 100 µg/mL with Streptococcus equinus. Further, the MIC stood at 12.5 µg/mL (≈ 31.1 µM) in the experiment on Streptococcus agalactiae, 0.39 µg/mL (≈ 0.969 µM) in the experiment on Staphylococcus aureus [5] and 1.56 µg/mL (≈ 3.88 µM) with Staphylococcus aureus [6].

These data come from ChEMBL document CHEMBL1125434, “Preparation and in vitro and in vivo evaluation of quinolones with selective activity against gram-positive organisms” (1992).
